From PMC5096746 (Drug Design, Development and Therapy, 2016)
Marks after values point to notes of the source that are not given here.

Experiments:
[1] = tested on: NO (nitrite) in RAW264.7 mouse macrophages; experiment: Nitric oxide; format: cell-based; conditions: 20 µM compound, LPS-stimulated, LPS alone 20.46±1.03
TNFα = experiment: In vitro TNFα assay; format: cell-based; conditions: Mus musculus, RAW264.7, read-out: TNFα inhibition
In short: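 Macrophages grown in RPMI 1640 with 10% FBS, penicillin and streptomycin. Cells preincubated with cytochalasin D (2.5 μM/10^6 cells) for 30 min, then seeded at 2×10^6 cells/mL. LPS added with test compound or celecoxib at 20 μM for 24 h. Supernatant TNFα measured by sandwich ELISA (TMB substrate, 30 min dark, H2SO4 stop, A450) against kit standard.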

[2] = tested on: carrageenan-induced rat-paw edema; experiment: Carrageenan-induced rat-paw edema, in vivo anti-inflammatory activity; parameters: species or system Wistar rats; conditions: oral, dose equimolar to ibuprofen 20 mg/kg; for Anti-inflammatory activity (% inhibition ± SEM) 3 hours: 3 hours post-carrageenan; for Anti-inflammatory activity (% inhibition ± SEM) 4 hours: 4 hours post-carrageenan
gastric mucosa = experiment: Acute ulcerogenic activity; format: in vivo; conditions: rats
In short: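 Rats; controls received 0.5% carboxymethyl cellulose. After dosing, rats were fed a normal diet for 17 h and then killed. Stomachs opened along the greater curvature and mucosa examined under microscopy. Scoring: 0.5 redness, 1 spot ulcer, 1.5 haemorrhagic streaks, 2 ulcers >3 but <5, 3 ulcers >5. Severity index = treated-group mean score minus control mean.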

Cc1ccc(-c2cc(C(F)(F)F)nn2-c2ccc(S(N)(=O)=O)cc2)cc1 [Celecoxib, celecoxib]
NO (nitrite/mg, mmol/mg) 20 µM [1]: 7.53 ± 0.23 mmol/mg | NO (nitrite/mg, mmol/mg) 20 µM ([1]; listed as celecoxib): 7.53 mmol/mg | inhibition at 20 µM (TNFα): 72%

c1ccc(COc2ccc(-c3nn(-c4ccccc4)cc3CNc3ccccc3)cc2)cc1 [Compound 5a, N-((3-(4-(Benzyloxy)phenyl)-1-phenyl-1H-pyrazol-4-yl)methyl)aniline]
Anti-inflammatory activity (% inhibition ± SEM) 3 hours [2]: 50.77±4.28 ^c % | Anti-inflammatory activity (% inhibition ± SEM) 4 hours [2]: 47.91±4.39 ^c %

CC(C)Cc1ccc(C(C)C(=O)O)cc1 (stereo not drawn) [Ibuprofen, ibuprofen]
Anti-inflammatory activity (% inhibition ± SEM) 3 hours [2]: 81.32±0.59 ^a % | Anti-inflammatory activity (% inhibition ± SEM) 4 hours [2]: 79.23±0.4 ^a % | Gastric ulceration / mucosal damage (histopathology, in words) (gastric mucosa; 60 mg/kg): mucosal cell damage | Ulcerogenic activity (severity index ± SEM) (gastric mucosa; 60 mg/kg oral, killed after 17 hours, mean score minus control score): 1.16±0.4
